SMILES strings stand for the structures.

Among the data in ChEMBL document CHEMBL1127493, “Glycylcyclines. 1. A new generation of potent antibacterial agents through modification of 9-aminotetracyclines” (1994) are MIC values, retold here.

Holding throughout (type): functional
The subject of test [1] is Escherichia coli. The experiment in a line: In vitro minimum inhibitory concentration against Escherichia coli J3272 (tet D efflux). An outline of the steps: (§1)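 Agar dilution on Mueller–Hinton II agar; inoculum (1-5) × 10^5 CFU/mL; antibiotic concentrations 32–0.004 µg/mL; plates incubated 18 h at 35 °C in forced-air incubator. MIC taken as lowest concentration inhibiting growth of the test organism (tetracycline-sensitive and tetracycline-resistant strains).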

The subject of test [2] is Staphylococcus aureus. The experiment in a line: In vitro minimum inhibitory concentration against Staphylococcus aureus UBMS 90-3 (sensitive). An outline of the steps: as §1
Test [3] concerns Escherichia coli. The test can be described thus: In vitro minimum inhibitory concentration against Escherichia coli UBMS 90-4 (tet M ribosomal protection). The method, boiled down: as §1
In the next test the test system is Enterococcus faecalis. The test can be described thus: In vitro minimum inhibitory concentration against Enterococcus faecalis ATCC 29212. The method, boiled down: as §1
The subject of test [4] is Staphylococcus aureus. The experiment in a line: In vitro minimum inhibitory concentration against Staphylococcus aureus UBMS 88-7 (tet K efflux). An outline of the steps:
as §1

In test [5] the test system is Escherichia coli. The experiment in a line: In vitro minimum inhibitory concentration against Escherichia coli UBMS 90-5 (sensitive). The method, boiled down: as §1
Test [6] concerns Escherichia coli. The experiment in a line: In vitro minimum inhibitory concentration against Escherichia coli J3272 (tet C efflux). The method, boiled down:
as §1

The test system of test [7] is Staphylococcus aureus. The test can be described thus: In vitro minimum inhibitory concentration against Staphylococcus aureus UBMS 90-1 (tet M ribosomal protection). An outline of the steps:
as §1

The subject of test [8] is Escherichia coli. The test can be described thus: In vitro minimum inhibitory concentration against Escherichia coli UBMS 88-1 (tet B efflux). The method, boiled down:
as §1

Test [9] deals with Staphylococcus aureus. The test can be described thus: In vitro minimum inhibitory concentration against Staphylococcus aureus smith (sensitive). The method, boiled down:
as §1

Test [10] has as its system Escherichia coli. The test can be described thus: In vitro minimum inhibitory concentration against Escherichia coli PRP-1 (tet A efflux). An outline of the steps: as §1

One may read the MIC as the least concentration at which growth counts as inhibited. A low value points to greater potency. On to `CN(C)CC(=O)Nc1cc(I)c2c(c1O)C(=O)C1=C(O)[C@]3(O)C(O)=C(C(N)=O)C(=O)[C@@H](N(C)C)C3CC1C2.Cl` (stereo partly specified), for which the MIC came out at 0.5 µg/mL in the test with Escherichia coli [1]; 0.12 µg/mL in the test with Staphylococcus aureus [2]; 1 µg/mL in the test on Escherichia coli [3]; 0.06 µg/mL against Enterococcus faecalis; 4 µg/mL against Staphylococcus aureus [4]; 2 µg/mL against Escherichia coli [5]. Also, the minimal inhibitory concentration (MIC) stood at 4 µg/mL in the test with Escherichia coli [6]; 0.5 µg/mL in the test on Staphylococcus aureus [7]; 1 µg/mL against Escherichia coli [8]; 0.25 µg/mL in the test on Staphylococcus aureus [9]; 8 µg/mL against Escherichia coli [10].
